A value given as a limit tells only on which side of the number the result lay.

Experimental findings from ChEMBL document CHEMBL1127591, “Novel prodrugs of alkylating agents derived from 2-fluoro- and 3-fluorobenzoic acids for antibody-directed enzyme prodrug therapy” (J Med Chem, 1994) are described below.

Series [1] deals with LS174T. In words: Compound was evaluated for its cytotoxicity without carboxypeptidase G2 in the colorectal cell line LS174T for 1 hour. Format: functional, cell-based. To be noted: Homo sapiens. In a few lines: (§1)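 LS174T cells (2.5 × 10³/well) in DMEM + 10% FCS, 5% CO2, 37 °C. Exposed once for 1 h to six concentrations (1–800 μM), with or without CPG2 (6 units/mL final). Compounds and enzyme were freshly prepared. Cells washed three times, regrown 6 days, then fixed and stained. Viable-cell protein read by sulforhodamine B against untreated controls. Octuplicate wells.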

Series [2] in a line: Chemical half-life in percholate at 37 degree was determined. Format: ADME. To be noted: perchlorate solution. Put shortly: (§2)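 Sodium perchlorate (0.1 M) at 37 °C. Hydrolysis was followed to effective completion by titrating the released acid with 0.01 M NaOH under N2 on an automatic titrator held at pH 7.4. Each compound was run at least twice, and t1/2 is the mean of all determinations.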

Series [3] in a line: Kinetics of potential prodrugs as substrates for carboxypeptidase G2 was determined and reported as Michaelis-Menten constant. The format is ADME. Put shortly:
(§3)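 CPG2 cleavage of the benzoylglutamate amide bond in 100 mM Tris/HCl pH 7.3 with 260 μM ZnCl2 at 37 °C in a thermostated spectrophotometer. Absorbance fall was read at the wavelength of maximal prodrug–parent difference, chosen from 240–400 nm scans. Substrate 0.1–100 μM, CPG2 (0.01–1.0 unit) held constant per run. Michaelis–Menten fit. Duplicates.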

Series [4] relates to LS174T. Kind of series: Compound was evaluated for its cytotoxicity with carboxypeptidase G2 in the colorectal cell line LS174T for 1 hour. The following applies: Homo sapiens. Format: functional, cell-based. Put shortly:
as §1

The nature of series [5]: Kinetics of potential prodrugs as substrates for carboxypeptidase G2 was determined and reported as first order constant. Format: ADME. In a few lines: as §3
Series [6] in a line: Kinetics of potential prodrugs as substrates for carboxypeptidase G2 was determined and reported as apparent second order constant. The format is ADME. In a few lines: as §3
The nature of series [7]: Chemical half-life in percholate at 37 degree Centigrade. Format: ADME. The following applies: perchlorate solution. In a few lines: as §2

In the series on LS174T [1], `CS(=O)(=O)OCCN(CCCl)c1ccc(C(=O)O)cc1` yielded an IC50 of 185 µM. Moreover, the half-life in series [2] is 0.967 h.

Turning to `CS(=O)(=O)OCCN(CCCl)c1ccc(C(=O)N[C@@H](CCC(=O)O)C(=O)O)cc1`, the Km in series [3] came to 3.4 µM. In addition, in the series on LS174T [4], the IC50 came to 200 µM. Moreover, the k cat in series [5] was determined as 583 s⁻¹. This molecule also came in with a half-life in series [2] of 16.4 h. The “k cat/Km” value in series [6] stood at 1.71e+08 M⁻¹ s⁻¹.

In the case of `CS(=O)(=O)OCCN(CCCl)c1ccc(C(=O)N[C@@H](CCC(=O)O)C(=O)O)c(F)c1`, the Km in series [3] was found to be 11 µM. Also, in series [5], the k cat was 213 s⁻¹. The “k cat/Km” value in series [6] came to 1.9e+07 M⁻¹ s⁻¹.

Molecule `O=C(O)CC[C@H](NC(=O)c1ccc(N(CCCl)CCCl)cc1)C(=O)O` returned a half-life in series [2] of 19.3 h.

With `CS(=O)(=O)OCCN(CCOS(C)(=O)=O)c1ccc(C(=O)N[C@@H](CCC(=O)O)C(=O)O)cc1`, the half-life in series [7] worked out at 0.7 h.

As for `CS(=O)(=O)OCCN(CCCl)c1ccc(C(=O)N[C@@H](CCC(=O)O)C(=O)O)cc1F`, the Km in series [3] came to 6 µM. For the same molecule, the k cat in series [5] amounted to 614 s⁻¹. In series [2], the half-life worked out at 2.03 h. The “k cat/Km” value in series [6] was 1.02e+08 M⁻¹ s⁻¹.

Consider `O=C(O)CC[C@H](NC(=O)c1ccc(N(CCCl)CCCl)cc1F)C(=O)O`, for which the IC50 in the series on LS174T [1] and in the series with LS174T [4] was greater than 800 µM throughout. Also, the Km in series [3] was determined as 15 µM. For the same molecule, the k cat in series [5] is 462 s⁻¹. Also, in series [6], the “k cat/Km” value was found to be 3.1e+07 M⁻¹ s⁻¹.

On to `CS(=O)(=O)OCCN(CCCl)c1ccc(C(=O)O)c(F)c1`, for which the IC50 in the series with LS174T [1] is greater than 800 µM. Further, the half-life in series [2] came out at 3.2 h.

For the molecule `CS(=O)(=O)OCCN(CCCl)c1ccc(C(=O)O)cc1F`, in the series on LS174T [1], the IC50 amounted to 280 µM. Moreover, the half-life in series [2] turned out to be 0.04 h.

On to `CS(=O)(=O)OCCN(CCOS(C)(=O)=O)c1ccc(C(=O)O)cc1F`, for which the midpoint of inhibition with LS174T [1], the IC50, lay at 480 µM. In series [2], this molecule registered a half-life of 0.0317 h.

Regarding `O=C(O)CC[C@H](NC(=O)c1ccc(N(CCCl)CCCl)c(F)c1)C(=O)O`, the results for the IC50 in the series on LS174T [1] and in the series with LS174T [4] were greater than 800 µM and 390 µM, respectively. In series [3], the Km turned out to be 10 µM. Also, the k cat in series [5] came out at 1028 s⁻¹. In addition, in series [2], the half-life stood at 2.45 h. The “k cat/Km” value in series [6] was determined as 1.03e+08 M⁻¹ s⁻¹.

Turning to `CS(=O)(=O)OCCN(CCOS(C)(=O)=O)c1ccc(C(=O)N[C@@H](CCC(=O)O)C(=O)O)cc1F`, in series [3], the Km was found to be 17 µM. Moreover, the k cat in series [5] is 565 s⁻¹. The half-life in series [2] stood at 0.15 h. In series [6], the “k cat/Km” value was 3.3e+07 M⁻¹ s⁻¹.
